These results are taken from ChEMBL document CHEMBL1177762, “Identification of a sulfonamide series of CCR2 antagonists” (Bioorg Med Chem Lett, 2010).

The target in data set [1] is T1, C-C chemokine receptor type 2 (Homo sapiens, UniProt P41597). The data set can be described thus: Antagonist activity at CCR2 in human THP1 cells assessed as inhibition of CCL2-induced chemotaxis at 1 uM in presence of 0.1% human serum. It counts as functional, cell-based. The note with it: THP-1. The method, boiled down: (§1)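 Boyden chamber (48-well) chemotaxis of THP-1 cells stimulated with CCL2. Foetal bovine serum or human serum was added to the assay buffer.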
Target sequence in this assay (P41597 whole entry, looked up): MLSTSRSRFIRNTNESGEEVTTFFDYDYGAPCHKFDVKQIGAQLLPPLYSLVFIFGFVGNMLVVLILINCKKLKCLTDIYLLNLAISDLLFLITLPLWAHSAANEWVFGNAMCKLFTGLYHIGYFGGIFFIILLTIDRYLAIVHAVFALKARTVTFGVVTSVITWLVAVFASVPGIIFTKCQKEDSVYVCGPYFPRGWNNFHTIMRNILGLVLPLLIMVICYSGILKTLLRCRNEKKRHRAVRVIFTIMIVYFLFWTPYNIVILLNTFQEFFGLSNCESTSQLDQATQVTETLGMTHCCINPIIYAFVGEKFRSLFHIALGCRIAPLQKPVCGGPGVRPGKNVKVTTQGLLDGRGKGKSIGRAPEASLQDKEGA

Data set [2] concerns the target T1, C-C chemokine receptor type 2. The data set can be described thus: Antagonist activity at human CCR2 expressed in CHO cells assessed as inhibition of MCP1-induced [35S]-GTPgammaS binding after 3 hrs. Format: functional, cell-based. In general terms: Binding of GTPγS marks nucleotide exchange on a G protein.
Target sequence in this assay (P41597 whole entry): as the sequence (P41597 whole entry, looked up) above
Data set [3] has as its target T2, Albumin (Homo sapiens, UniProt P02768). The data set can be described thus: Binding affinity to immobilised human serum albumin by chromatographic analysis. It counts as ADME. The note with it: isolated protein.
For data set [4], the target named is T1, C-C chemokine receptor type 2. The data set can be described thus: Antagonist activity at CCR2 in human THP1 cells assessed as inhibition of CCL2-induced chemotaxis at 1 uM in presence of 1% human serum. It counts as functional, cell-based. The note with it: THP-1. The essentials: as §1
Target sequence in this assay (P41597 whole entry, looked up): as above
Data set [5] can be described thus: Lipophilicity, log D of the compound. It counts as physicochemical. The note with it: octanol/water.
Data set [6] has as its target T2, Albumin. The data set can be described thus: Binding affinity to immobilised human serum albumin by ultrafiltration and biacore method. It counts as ADME. The note with it: isolated protein. In general terms: In SPR one partner is held on a chip, and binding of the other changes the refractive index at the surface.
A short description of data set [7]: Half life in po dosed in rat. Format: ADME, organism-based. The note with it: in vivo.
A further data set addresses T3, Cytochrome P450 1A2 (Homo sapiens, UniProt P05177).
T3 sequence (P05177 whole entry): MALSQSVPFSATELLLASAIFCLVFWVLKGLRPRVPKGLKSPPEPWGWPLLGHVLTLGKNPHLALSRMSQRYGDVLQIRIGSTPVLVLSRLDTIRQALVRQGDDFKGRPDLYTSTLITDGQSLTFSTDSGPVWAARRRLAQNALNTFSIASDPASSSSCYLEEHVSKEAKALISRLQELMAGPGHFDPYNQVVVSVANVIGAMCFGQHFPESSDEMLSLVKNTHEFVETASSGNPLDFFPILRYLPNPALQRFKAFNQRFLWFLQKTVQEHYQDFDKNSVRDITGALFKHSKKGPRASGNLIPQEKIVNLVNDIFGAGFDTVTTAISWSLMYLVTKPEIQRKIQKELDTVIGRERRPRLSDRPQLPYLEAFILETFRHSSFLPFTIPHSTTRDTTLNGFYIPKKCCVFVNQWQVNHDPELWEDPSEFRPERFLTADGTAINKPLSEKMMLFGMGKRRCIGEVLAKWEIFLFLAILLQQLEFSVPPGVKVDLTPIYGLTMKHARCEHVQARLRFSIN
The data set can be described thus: Inhibition of CYP1A2. Format: ADME.

In data set [8] the target is T1, C-C chemokine receptor type 2. The data set can be described thus: Inhibition of CCR2-mediated chemotaxis in human THP1 cells assessed as half life of reversibility at 10 uM after assay buffer exchange. The note with it: THP-1. Format: cell-based. The essentials:
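THP-1 cells were preincubated with compound at 10 µM for 30 min. The assay buffer was then exchanged and CCL2-driven chemotaxis was stimulated periodically to generate a reversibility curve. The half-life of reversibility was taken from this curve.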
Target sequence in this assay (P41597 whole entry, looked up): as the sequence (P41597 whole entry, looked up) above

Data set [9] is described as follows: Oral bioavailability in rat. It counts as ADME, organism-based. The note with it: in vivo.
The nature of data set [10]: Clearance in rat. The note with it: in vivo. Format: ADME, organism-based.
Another data set addresses Cytochrome P450 2C9 (Homo sapiens, UniProt P11712). The data set can be described thus: Inhibition of CYP2C9. It counts as ADME.
For another data set, the species on record is Rattus norvegicus. The data set can be described thus: Volume of distribution in rat. Format: ADME, organism-based. The note with it: in vivo.
A further data set has as its target Cytochrome P450 3A4 (Homo sapiens, UniProt P08684). The data set can be described thus: Inhibition of CYP3A4. It counts as ADME.
Data set [11] in a line: Half life in iv dosed in rat. Format: ADME, organism-based. The note with it: in vivo.
The target of data set [12] is C-C chemokine receptor type 5 (Homo sapiens, UniProt P51681). The data set can be described thus: Antagonist activity at CCR5. Format: functional.
Another data set concerns the target Cytochrome P450 2D6 (Homo sapiens, UniProt P10635). The data set can be described thus: Inhibition of CYP2D6. It counts as ADME.
The target in data set [13] is T4, C-C chemokine receptor type 4 (Homo sapiens, UniProt P51679).
T4 sequence (P51679 whole entry): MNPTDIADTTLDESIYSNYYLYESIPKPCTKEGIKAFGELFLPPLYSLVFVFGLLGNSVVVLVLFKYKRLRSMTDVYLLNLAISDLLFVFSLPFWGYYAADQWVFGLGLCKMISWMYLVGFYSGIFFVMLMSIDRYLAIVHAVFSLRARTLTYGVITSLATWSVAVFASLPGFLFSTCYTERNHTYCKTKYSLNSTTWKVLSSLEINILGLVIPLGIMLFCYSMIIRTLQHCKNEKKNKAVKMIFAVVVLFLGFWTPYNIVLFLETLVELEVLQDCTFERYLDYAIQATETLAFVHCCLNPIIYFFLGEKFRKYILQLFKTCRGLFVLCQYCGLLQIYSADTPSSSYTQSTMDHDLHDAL
The data set can be described thus: Antagonist activity at CCR4. It counts as functional.

Another data set has as its target Cytochrome P450 2C19 (Homo sapiens, UniProt P33261). The data set can be described thus: Inhibition of CYP2C19. Format: ADME.
Data set [14] concerns the target Voltage-gated inwardly rectifying potassium channel KCNH2 (Homo sapiens, UniProt Q12809). The data set can be described thus: Binding affinity to human ERG by fluorescence-polarization binding assay.

As usually defined, the inhibition is the percentage by which the read-out fell short of the control. By Ki is commonly meant the dissociation constant of the complex between target and ligand, obtained from inhibition or displacement. One may read the logD as the decadic logarithm of the distribution of all forms, ionised or not, between an organic phase and buffer at a given pH. The low end stands for a more hydrophilic compound, the high end for a more lipophilic compound. For orientation: half-life means the time needed for the level to fall by half in the phase considered. A lower half-life goes with fast loss. As a reminder, the IC50 is the concentration at which inhibition is half-maximal. A high value points to a need for much substance. As a reminder, the bioavailability is dose-corrected exposure relative to a reference, in per cent. Read a low bioavailability as poor availability. By clearance is commonly meant a measure of how efficiently the substance is removed, as volume per time. What is called Vd is the apparent volume that relates the amount in the body to the concentration in plasma or blood. A higher Vd goes with wide distribution into tissue.

The structures appear in SMILES notation.

T2 sequence (P02768 whole entry): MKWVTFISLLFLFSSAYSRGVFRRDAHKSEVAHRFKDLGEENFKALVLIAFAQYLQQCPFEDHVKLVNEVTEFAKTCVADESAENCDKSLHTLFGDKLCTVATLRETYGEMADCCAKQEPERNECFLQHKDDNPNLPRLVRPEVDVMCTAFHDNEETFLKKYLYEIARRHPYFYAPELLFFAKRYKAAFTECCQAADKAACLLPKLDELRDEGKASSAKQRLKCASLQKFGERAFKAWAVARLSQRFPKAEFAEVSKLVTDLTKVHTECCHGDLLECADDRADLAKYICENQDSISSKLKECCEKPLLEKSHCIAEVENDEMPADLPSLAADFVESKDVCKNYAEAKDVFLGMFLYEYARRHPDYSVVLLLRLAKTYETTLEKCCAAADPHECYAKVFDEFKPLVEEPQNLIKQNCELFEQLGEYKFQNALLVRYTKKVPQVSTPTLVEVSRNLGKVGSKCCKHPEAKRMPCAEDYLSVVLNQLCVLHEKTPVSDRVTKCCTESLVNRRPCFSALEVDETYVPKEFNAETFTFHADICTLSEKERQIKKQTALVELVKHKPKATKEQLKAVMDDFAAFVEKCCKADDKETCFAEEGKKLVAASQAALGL
Chain of Cytochrome P450 2C19 (P33261 whole entry): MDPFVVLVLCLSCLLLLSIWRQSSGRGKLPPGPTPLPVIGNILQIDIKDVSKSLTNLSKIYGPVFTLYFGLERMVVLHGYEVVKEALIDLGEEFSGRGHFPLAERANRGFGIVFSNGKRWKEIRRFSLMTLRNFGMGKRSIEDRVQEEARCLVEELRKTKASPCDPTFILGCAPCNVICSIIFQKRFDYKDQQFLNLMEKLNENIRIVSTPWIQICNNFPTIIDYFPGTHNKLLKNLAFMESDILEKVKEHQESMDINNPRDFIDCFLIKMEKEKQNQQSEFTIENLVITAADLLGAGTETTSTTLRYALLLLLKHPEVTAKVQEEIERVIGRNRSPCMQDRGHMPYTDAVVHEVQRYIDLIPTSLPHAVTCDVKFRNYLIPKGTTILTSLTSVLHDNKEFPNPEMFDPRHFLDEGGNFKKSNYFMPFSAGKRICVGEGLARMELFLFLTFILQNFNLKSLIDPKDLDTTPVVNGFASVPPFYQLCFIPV
Chain of C-C chemokine receptor type 5 (P51681 whole entry): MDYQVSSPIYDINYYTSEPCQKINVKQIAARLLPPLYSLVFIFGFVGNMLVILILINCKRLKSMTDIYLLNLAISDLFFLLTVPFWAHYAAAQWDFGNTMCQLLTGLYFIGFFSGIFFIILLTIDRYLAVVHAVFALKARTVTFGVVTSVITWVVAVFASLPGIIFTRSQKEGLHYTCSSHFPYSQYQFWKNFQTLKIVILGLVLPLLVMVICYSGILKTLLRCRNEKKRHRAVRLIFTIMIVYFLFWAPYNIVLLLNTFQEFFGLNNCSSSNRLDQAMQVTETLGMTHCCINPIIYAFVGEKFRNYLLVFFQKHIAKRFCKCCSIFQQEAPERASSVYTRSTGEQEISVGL
Chain of Cytochrome P450 3A4 (P08684 whole entry): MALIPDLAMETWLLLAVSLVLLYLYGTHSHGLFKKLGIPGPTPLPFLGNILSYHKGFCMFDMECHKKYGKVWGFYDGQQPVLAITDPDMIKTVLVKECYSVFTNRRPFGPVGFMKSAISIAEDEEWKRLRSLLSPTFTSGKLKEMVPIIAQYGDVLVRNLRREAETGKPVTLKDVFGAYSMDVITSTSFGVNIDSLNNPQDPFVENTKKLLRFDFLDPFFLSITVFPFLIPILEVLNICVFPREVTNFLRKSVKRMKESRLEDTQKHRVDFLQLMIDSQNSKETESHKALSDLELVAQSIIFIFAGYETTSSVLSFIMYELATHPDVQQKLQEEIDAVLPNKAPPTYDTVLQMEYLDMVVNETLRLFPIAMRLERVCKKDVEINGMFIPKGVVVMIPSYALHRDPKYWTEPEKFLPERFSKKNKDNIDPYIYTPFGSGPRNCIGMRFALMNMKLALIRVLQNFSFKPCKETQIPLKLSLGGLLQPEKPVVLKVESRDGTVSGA
Chain of Cytochrome P450 2C9 (P11712 whole entry): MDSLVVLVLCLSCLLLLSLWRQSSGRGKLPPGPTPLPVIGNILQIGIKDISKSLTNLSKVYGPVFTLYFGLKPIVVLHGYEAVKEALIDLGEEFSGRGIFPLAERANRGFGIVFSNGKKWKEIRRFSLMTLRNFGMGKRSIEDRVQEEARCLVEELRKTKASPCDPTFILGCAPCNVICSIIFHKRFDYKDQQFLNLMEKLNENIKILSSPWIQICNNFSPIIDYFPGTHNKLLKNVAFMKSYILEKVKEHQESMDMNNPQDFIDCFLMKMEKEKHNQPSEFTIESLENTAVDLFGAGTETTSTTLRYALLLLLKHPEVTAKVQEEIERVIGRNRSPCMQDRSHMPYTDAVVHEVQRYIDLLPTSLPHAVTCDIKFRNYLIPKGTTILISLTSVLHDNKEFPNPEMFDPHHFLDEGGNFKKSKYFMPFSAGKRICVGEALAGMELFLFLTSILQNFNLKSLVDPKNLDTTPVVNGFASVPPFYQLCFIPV
Chain of Voltage-gated inwardly rectifying potassium channel KCNH2 (Q12809 whole entry): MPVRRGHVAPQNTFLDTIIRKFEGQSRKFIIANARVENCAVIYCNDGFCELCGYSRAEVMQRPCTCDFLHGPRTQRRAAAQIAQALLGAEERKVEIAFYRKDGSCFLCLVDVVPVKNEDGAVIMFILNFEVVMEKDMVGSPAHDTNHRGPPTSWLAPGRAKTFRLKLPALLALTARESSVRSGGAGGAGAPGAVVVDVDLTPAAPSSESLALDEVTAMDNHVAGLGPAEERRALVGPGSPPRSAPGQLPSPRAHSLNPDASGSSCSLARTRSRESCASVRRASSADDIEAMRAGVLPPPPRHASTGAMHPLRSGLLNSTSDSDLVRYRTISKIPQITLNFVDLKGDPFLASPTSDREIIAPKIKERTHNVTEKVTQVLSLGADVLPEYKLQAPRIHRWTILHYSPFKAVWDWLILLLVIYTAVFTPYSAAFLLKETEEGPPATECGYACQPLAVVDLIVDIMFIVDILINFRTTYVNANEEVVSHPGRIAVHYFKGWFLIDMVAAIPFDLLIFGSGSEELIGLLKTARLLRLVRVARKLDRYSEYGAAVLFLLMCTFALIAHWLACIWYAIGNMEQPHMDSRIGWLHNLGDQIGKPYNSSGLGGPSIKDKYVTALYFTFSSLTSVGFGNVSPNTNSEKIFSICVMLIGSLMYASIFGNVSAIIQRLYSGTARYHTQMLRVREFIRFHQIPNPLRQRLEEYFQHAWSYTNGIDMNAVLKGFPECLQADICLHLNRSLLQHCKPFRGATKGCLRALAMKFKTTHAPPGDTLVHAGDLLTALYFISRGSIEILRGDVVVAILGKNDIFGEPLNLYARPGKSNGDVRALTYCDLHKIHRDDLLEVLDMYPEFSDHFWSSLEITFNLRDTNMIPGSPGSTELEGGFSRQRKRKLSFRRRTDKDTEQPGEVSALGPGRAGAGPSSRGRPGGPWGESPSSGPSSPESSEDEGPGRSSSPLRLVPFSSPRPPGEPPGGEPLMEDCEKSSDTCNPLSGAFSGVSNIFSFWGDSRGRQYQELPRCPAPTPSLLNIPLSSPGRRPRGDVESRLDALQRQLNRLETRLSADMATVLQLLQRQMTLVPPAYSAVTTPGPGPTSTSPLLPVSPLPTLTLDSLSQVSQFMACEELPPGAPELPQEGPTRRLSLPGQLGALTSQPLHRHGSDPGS
Chain of Cytochrome P450 2D6 (P10635 whole entry): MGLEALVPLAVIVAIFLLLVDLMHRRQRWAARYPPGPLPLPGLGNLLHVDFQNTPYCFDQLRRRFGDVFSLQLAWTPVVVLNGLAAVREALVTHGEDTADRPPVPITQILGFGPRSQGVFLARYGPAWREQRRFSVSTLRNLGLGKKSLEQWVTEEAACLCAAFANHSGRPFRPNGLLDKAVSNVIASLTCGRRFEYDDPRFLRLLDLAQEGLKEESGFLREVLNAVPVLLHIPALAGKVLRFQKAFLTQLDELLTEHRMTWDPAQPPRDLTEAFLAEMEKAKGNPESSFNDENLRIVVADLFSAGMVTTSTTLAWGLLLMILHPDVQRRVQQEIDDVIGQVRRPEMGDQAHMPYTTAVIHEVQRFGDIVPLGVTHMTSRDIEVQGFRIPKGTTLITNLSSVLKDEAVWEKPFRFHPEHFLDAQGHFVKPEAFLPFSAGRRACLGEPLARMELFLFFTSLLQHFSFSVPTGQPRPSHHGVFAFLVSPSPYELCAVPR

`O=S(=O)(Nc1cc(Cl)cnc1Oc1cccnc1)c1ccc(Cl)c(Cl)c1`: the inhibition in data set [1] was determined as 36%; in data set [4], 5.4%. Further, in [2], the Ki is 0.02 µM. Also, the Activity is given as greater than 98% at Albumin [3] and greater than 99.5% at Albumin [6]. The logD in [5] turned out to be 2.32.
For the molecule `O=C(O)c1ccccc1Oc1ncc(Cl)cc1NS(=O)(=O)c1ccc(Cl)c(Cl)c1`, the half-life in data set [7] and in data set [11] was 4.5 h throughout. Further, the IC50 is 39.8 µM at Cytochrome P450 1A2; 21.4 µM against Cytochrome P450 2C9; 100 µM against Cytochrome P450 3A4; 0.251 µM in [12]; 100 µM at Cytochrome P450 2D6; 39.8 µM against Cytochrome P450 2C19. The same molecule gave an IC50 in data set [14] greater than 31.6 µM. In addition, in data set [8], the T1/2 is 4.67 h. In data set [9], the bioavailability worked out at 97%. For the same molecule, the clearance in data set [10] came out at 0.71 mL/min/kg. Further, the inhibition in data set [1] came out at 67%; in [4] it was 37%. In the data set filed under Rattus norvegicus, this molecule displayed a Vd of 0.12 L/kg. The Ki in data set [2] is 0.00126 µM; in data set [13], 0.794 µM. For the same molecule, the logD in data set [5] came to 0.8.
